T1: 4EHP–GYF2 (35–105) complex (Homo sapiens, UniProt O60573+Q6Y7W6)
T1 sequence (O60573 52-234): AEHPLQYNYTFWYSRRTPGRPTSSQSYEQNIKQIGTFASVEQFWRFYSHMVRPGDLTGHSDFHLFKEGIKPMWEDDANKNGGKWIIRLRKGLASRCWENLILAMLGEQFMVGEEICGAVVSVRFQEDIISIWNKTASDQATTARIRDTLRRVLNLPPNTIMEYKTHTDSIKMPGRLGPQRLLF
T1 sequence (Q6Y7W6 35-105 partner limits assumed): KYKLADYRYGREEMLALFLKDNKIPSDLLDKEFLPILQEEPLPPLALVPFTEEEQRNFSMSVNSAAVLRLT

T2: 4EHP RE-LL–4E-BP1 complex (Homo sapiens, UniProt O60573, E149L/R103L)
T2 sequence (O60573 52-234 R103L/E149L): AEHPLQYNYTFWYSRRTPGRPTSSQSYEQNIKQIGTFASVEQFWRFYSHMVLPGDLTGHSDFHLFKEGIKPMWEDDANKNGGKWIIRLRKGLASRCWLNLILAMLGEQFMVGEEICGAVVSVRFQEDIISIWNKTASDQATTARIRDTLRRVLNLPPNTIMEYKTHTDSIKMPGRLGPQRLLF

T3: 4EHP–4E-BP1 complex (Homo sapiens, UniProt O60573)
T3 sequence (O60573 52-234): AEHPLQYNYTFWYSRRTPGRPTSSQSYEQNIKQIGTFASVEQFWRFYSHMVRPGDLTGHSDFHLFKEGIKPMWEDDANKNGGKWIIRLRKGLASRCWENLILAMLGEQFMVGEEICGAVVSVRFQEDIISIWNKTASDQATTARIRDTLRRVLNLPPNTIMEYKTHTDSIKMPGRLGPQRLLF


Key:
[1] = tested on: R-Luc-6xMS2-A95-MALAT1 reporter; test: Tethering assay, R-Luc-6xMS2-A95-MALAT1 reporter, HEK293T cells; assay type: cell-based, human; details: MS2-HA-GYF2, HEK293T cells
Procedure, shortened: (§1)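 HEK293T cells transfected with 0.25 µg F-Luc-GFP control plasmid, 0.5 µg R-Luc-6xMS2-A95-MALAT1 reporter (or R-Luc-A95-MALAT1, lacking MS2 sites), 0.25 µg GFP-MBP, and 0.3 µg MS2-HA or 1 µg MS2-HA-GYF2 (wild type or canonical mutant) plasmid. Dual luciferase read 2 d post-transfection. R-Luc normalized to F-Luc, set to 100% for MS2-HA. Mean ± SD of three independent experiments.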

[2] = tested on: R-Luc-ARE-A90-MALAT1 reporter; assay type: cell-based, human; details: λN-HA-TTPΔNIM with GFP-GYF2 and/or λN-HA-4EHP, GYF1/2-null HEK293T cells
Procedure, shortened: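 Wild-type and GYF1/2-null HEK293T cells received 1 µg R-Luc-ARE-A90-MALAT1 reporter and 0.25 µg F-Luc-GFP control. Where indicated, they also received 50 ng λN-HA-TTPΔNIM, 0.2 µg GFP-MBP, 1 µg GFP-GYF2 (wild type or C*) and 0.5 µg λN-HA-4EHP. Dual luciferase was measured 2 d post-transfection. R-Luc/F-Luc was set to 100% without TTP for each cell line.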

[3] = biological target: T1, 4EHP–GYF2 (35–105) complex; test: ITC, m7GpppG cap analog vs 4EHP–GYF2 complex; assay type: binding; details: 20 mM HEPES pH 7.5, 200 mM NaCl
[4] = biological target: T2, 4EHP RE-LL–4E-BP1 complex; test: Competition assay, preassembled 4EHP RE-LL–4E-BP1 complex; assay type: biochemical; details: after 60 min of incubation with equimolar GYF2 fragment
4EHP–4E-BP1 complex = biological target: T3, 4EHP–4E-BP1 complex; test: Competition assay, preassembled 4EHP–4E-BP1 complex; assay type: biochemical; details: competition assay with equimolar GYF2 fragment
[5] = tested on: R-Luc-5BoxB-A95-MALAT1 reporter; assay type: cell-based, human; details: λN-HA-4EHP with GFP-MBP or GFP-GYF2, GYF1/2-null HEK293T cells
Procedure, shortened: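 GYF1/2-null and control HEK293T cells were seeded at 0.6 × 10^6 cells per well and lipofected. Each well received 0.25 µg F-Luc-GFP control, 0.5 µg R-Luc-5BoxB-A95-MALAT1 reporter, and 0.3 µg λN-HA or 0.7 µg λN-HA-4EHP. Cells also got 0.25 µg GFP-MBP, 1.8 µg GFP-GYF2 wild type or 1.2 µg C* mutant. Luciferases were read after 2 d. R-Luc/F-Luc was set to 100% for λN-HA. Mean ± SD, three independent experiments.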

[6] = tested on: R-Luc-A95-MALAT1 reporter; test: Tethering assay, reporter lacking the MS2-binding sites; assay type: cell-based, human; details: MS2-HA-GYF2, HEK293T cells
Procedure, shortened: as §1

4E-BP1 displaced from 4EHP RE-LL [4]	Molecule	repression of MS2 reporter expression [1]	TTP-mediated repression of the ARE reporter, GYF1/2-null cells [2]	effect on 4EHP's affinity for the m7GpppG cap analog [3]	competitive advantage over 4E-BP1 for binding to 4EHP (4EHP–4E-BP1 complex)	repression of tethered reporter by 4EHP in GYF1/2-null cells [5]	effect on reporter lacking the MS2-binding sites [6]
–	GYF2 C: GYF2 residues K35–K54, canonical 4EHP-binding region (KYKLADYRYGREEMLALFLK; UniProt Q6Y7W6 35-54, looked up, fragment)	still repressed the expression of the R-Luc-6xMS2-A95-MALAT1 reporter as efficiently as wild-type GYF2	No restoration was observed	–	–	–	–
40%	GYF2 C+L+NC+A: GYF2 residues K35–T105, complete 4EHP-binding region (left off: MBP, N-terminal, state not stated | GB1, C-terminal, kept) KYKLADYRYGREEMLALFLKDNKIPSDLLDKEFLPILQEEPLPPLALVPFTEEEQRNFSMSVNSAAVLRLT	–	–	did not increase the affinity of 4EHP for an m^7GpppG cap analog	–	–	–
–	GYF2: Hs GIGYF2 Q6Y7W6-1, full-length (1–1299) (protein) MAAETQTLNFGPEWLRALSSGGSITSPPLSPALPKYKLADYRYGREEMLALFLKDNKIPSDLLDKEFLPILQEEPLPPLALVPFTEEEQRNFSMSVNSAAVLRLTGRGGGGTVVGAPRGRSSSRGRGRGRGECGFYQRSFDEVEGVFGRGGGREMHRSQSWEERGDRRFEKPGRKDVGRPNFEEGGPTSVGRKHEFIRSESENWRIFREEQNGEDEDGGWRLAGSRRDGERWRPHSPDGPRSAGWREHMERRRRFEFDFRDRDDERGYRRVRSGSGSIDDDRDSLPEWCLEDAEEEMGTFDSSGAFLSLKKVQKEPIPEEQEMDFRPVDEGEECSDSEGSHNEEAKEPDKTNKKEGEKTDRVGVEASEETPQTSSSSARPGTPSDHQSQEASQFERKDEPKTEQTEKAEEETRMENSLPAKVPSRGDEMVADVQQPLSQIPSDTASPLLILPPPVPNPSPTLRPVETPVVGAPGMGSVSTEPDDEEGLKHLEQQAEKMVAYLQDSALDDERLASKLQEHRAKGVSIPLMHEAMQKWYYKDPQGEIQGPFNNQEMAEWFQAGYFTMSLLVKRACDESFQPLGDIMKMWGRVPFSPGPAPPPHMGELDQERLTRQQELTALYQMQHLQYQQFLIQQQYAQVLAQQQKAALSSQQQQQLALLLQQFQTLKMRISDQNIIPSVTRSVSVPDTGSIWELQPTASQPTVWEGGSVWDLPLDTTTPGPALEQLQQLEKAKAAKLEQERREAEMRAKREEEERKRQEELRRQQEEILRRQQEEERKRREEEELARRKQEEALRRQREQEIALRRQREEEERQQQEEALRRLEERRREEEERRKQEELLRKQEEEAAKWAREEEEAQRRLEENRLRMEEEAARLRHEEEERKRKELEVQRQKELMRQRQQQQEALRRLQQQQQQQQLAQMKLPSSSTWGQQSNTTACQSQATLSLAEIQKLEEERERQLREEQRRQQRELMKALQQQQQQQQQKLSGWGNVSKPSGTTKSLLEIQQEEARQMQKQQQQQQQHQQPNRARNNTHSNLHTSIGNSVWGSINTGPPNQWASDLVSSIWSNADTKNSNMGFWDDAVKEVGPRNSTNKNKNNASLSKSVGVSNRQNKKVEEEEKLLKLFQGVNKAQDGFTQWCEQMLHALNTANNLDVPTFVSFLKEVESPYEVHDYIRAYLGDTSEAKEFAKQFLERRAKQKANQQRQQQQLPQQQQQQPPQQPPQQPQQQDSVWGMNHSTLHSVFQTNQSNNQQSNFEAVQSGKKKKKQKMVRADPSLLGFSVNASSERLNMGEIETLDDY	repressed mRNA reporter expression in tethering assays	–	–	the auxiliary sequences afford GYF2 a competitive advantage over 4E-BP1 for binding to 4EHP	restored by transient expression of wild-type GFP-tagged GYF2	did not repress a reporter lacking the MS2-binding sites

Source: paper PMC5538437 (Genes & Development, 2017)
